# CHO-K1 Ca ag: counter-screen for M1 agonists: effect in parental CHO-K1 cells | Fluo-8 calcium fluorescence; scaled to maximal ATP response, vehicle zero | activation, % at 3 µM | 0.48% of 360,000 active | AID 602248, 2012; in the data active means activation above about 15%;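 further: untransfected CHO-K1 host cells lacking M1 receptor as counterscreen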
# OX1R antag-1: OX1R (HCRTR1) antagonists, primary screen, fluorescence, CHO/OX1R cells, Fluo-8 calcium, orexin A; Orexin/Hypocretin receptor type 1 (Homo sapiens), O43613; Fluo-8 calcium fluorescence; inhibition, % at 5 µM; 0.43% of 330,000 active; AID 434989, 2010;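 active means inhibition above its plate's threshold, mean inhibition of all tested compounds on the plate plus 3 SD, cut at about 37% in these data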
# Target sequence (O43613 whole entry, looked up): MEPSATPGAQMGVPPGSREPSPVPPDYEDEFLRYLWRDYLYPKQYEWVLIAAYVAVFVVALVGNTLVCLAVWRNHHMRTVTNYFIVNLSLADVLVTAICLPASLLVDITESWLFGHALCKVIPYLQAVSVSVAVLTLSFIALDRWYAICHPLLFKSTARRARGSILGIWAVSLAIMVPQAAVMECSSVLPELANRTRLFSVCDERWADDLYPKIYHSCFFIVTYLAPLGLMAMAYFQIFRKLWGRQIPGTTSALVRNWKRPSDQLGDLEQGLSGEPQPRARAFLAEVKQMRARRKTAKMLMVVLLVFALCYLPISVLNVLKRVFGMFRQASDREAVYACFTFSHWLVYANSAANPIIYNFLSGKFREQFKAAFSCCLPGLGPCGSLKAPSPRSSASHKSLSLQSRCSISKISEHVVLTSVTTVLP
# CHO-K1 Ca antag: nonselective inhibitor or artifact in parental CHO-K1 cells | inhibition, % at 3 µM | 0.6% of 360,000 active | ATP-induced calcium, Fluo-8 fluorescence;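 active means inhibition above a per-plate cutoff, the plate's mean sample inhibition plus 3 SD, cut at about 24% in these data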
# OX1R antag-2: antagonists of human orexin 1 receptor (OX1R) | OX1R-expressing cells, FRET antagonist read-out | AID 485270, 2010 | 1.8% of 330,000 active | inhibition, % at 6.6 µM; in the data active means inhibition mostly above about 38%, no sharp cut-off; inactive means mostly below about 40%
# CHO parental Ca: ATP-evoked calcium signal inhibitors, parental CHO, primary screen, counter-screen for OX1R antagonist project, cell-based, fluorescence, Fluo-8 calcium dye; parental CHO-K1, ATP-induced calcium, Fluo-8 fluorescence; AID 463079, 2010; 0.63% of 330,000 active; inhibition, % at 5.6 µM;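 active means inhibition above that plate's mean sample inhibition plus 3 SD, cut at about 26% in these data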
#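 Material – parental CHO cells · Reagent – ATP stimulus · Compound – single nominal dose of 5.6 µM per compound · Detection – Fluo-8 fluorescence · Read-out basis – percent inhibition of calcium signal · Controls – ATP-challenged DMSO wells low, unchallenged DMSO wells high · Repeats – no replicates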
# CHO-K1 Ca PAM: nonselective calcium activators in parental CHO-K1 cells, primary screen, counter-screen for M1 PAM project, cell-based, Fluo-8 calcium fluorescence, full deck, 1536-well. ATP EC20; 0% at ATP EC20, 100% at ATP max. activation, % at 3 µM. 0.02% of 360,000 active. AID 602247, 2012;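 active means activation above the run cutoff, the mean activation of all test compounds plus 3 SD, cut at about 40% in these data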;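 further: peak over basal fluorescence ratio in a 140 s read after ATP addition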
# Numbers stand for hits; - = inactive; . = no result given. The list is not random: actives were taken first. Their share in the collection is about 2.9%.
SMILES,CHO-K1 Ca ag,OX1R antag-1,CHO-K1 Ca antag,OX1R antag-2,CHO parental Ca,CHO-K1 Ca PAM
CCN(CC)S(=O)(=O)c1ccc(NC(=O)Nc2cccc(C(F)(F)F)c2)cc1,-,-,28,-,35,-
COc1ccc(NC(=O)CN(C)C(=O)CCc2c[nH]c3ccccc23)cc1,-,-,-,-,-,-
O=C(/C=C/c1cccc(O)c1)c1cccnc1,-,-,-,-,-,-
Cc1ccc(C(=O)NC(C)c2ccc(F)cc2)cc1 (centres undefined),-,-,-,-,-,-
O=C(OCC(=O)N1CCc2ccccc2C1)c1c(F)cccc1Cl,-,-,-,-,-,-
CCOC(OCC)c1cn(Cc2ccc3c(c2)C(=O)c2ccccc2C3=O)nn1,.,-,.,76,-,.
CC1(C)C2CC=C(/C=N/NC(=S)Nc3cccnc3)C1C2 (centres undefined),16.1,-,-,-,-,-
COc1ccccc1OCC(=O)/C=C1/N(C)c2ccccc2C1(C)C,-,-,-,-,-,-
COc1ccc(COCC(O)CN2CCC(CN3C(=O)c4cccc5cccc(c45)C3=O)CC2)cc1OC (centres undefined),-,-,-,49.1,-,-
O=C(CNC(=O)[C@@H]1Cc2ccccc2CN1)Nc1ccc2c(c1)OCCO2,-,-,-,-,-,-
COc1ccc(-c2cc(C(=O)Nc3c(F)cc(F)cc3Br)no2)cc1,-,-,-,-,-,-
O=C(NCc1csc2ccccc12)Nc1cc(Cl)cc(Cl)c1,-,-,-,52,-,-
O=C(NCCn1cc(SCc2ccccc2)c2ccccc21)c1c(F)cccc1F,-,-,-,-,70,-
O=C1CN(C(=O)c2cccc([N+](=O)[O-])c2)CC(=O)N1,-,-,-,-,-,-
N#C/C(=C\c1c(Oc2ccccc2Cl)nc2ccccn2c1=O)C(=O)NC1CCS(=O)(=O)C1 (centres undefined),-,-,-,-,-,-
Cc1ccc(C(=O)N[C@H](C(=O)NC2CCCCC2)C(C)C)cc1,-,-,-,-,-,-
CCc1cc2c(COC(=O)c3cccc(S(C)(=O)=O)c3)cc(=O)oc2cc1O,-,-,-,-,-,-
CCCn1c(=N)c(C(=O)NCC2CCCO2)cc2c(=O)n3cccc(C)c3nc21 (centres undefined),-,-,-,56,-,-
CCOC(=O)C1CCCN(C(=O)CCn2nc(-c3ccccc3)ccc2=O)C1 (centres undefined),-,-,24,-,-,-
Cc1c(C)c2cc(Cl)c(OCC(=O)NC3CC(C)(C)NC(C)(C)C3)cc2oc1=O,-,-,-,-,-,-
O=[N+]([O-])c1ccc(Sc2nccn2Cc2ccccc2)c([N+](=O)[O-])c1,-,-,-,38,-,-
COC(=O)CNC(=O)COC(=O)/C=C/c1ccc2ccccc2n1,16,-,-,-,-,-
Nc1ccc2oc(-c3ccccc3Cl)nc2c1,-,-,-,-,-,-
N#CC(C#N)=C1C=C2C=C(N3CCOCC3)CCC2CC1 (centres undefined),65,.,-,.,.,-
COc1ccc2c(c1)C(=NN)c1cc(OC)ccc1-2,-,-,-,55,-,-
SMILES,CHO-K1 Ca ag,OX1R antag-1,CHO-K1 Ca antag,OX1R antag-2,CHO parental Ca,CHO-K1 Ca PAM
NC(=O)c1cc([N+](=O)[O-])c(Cl)cc1NCc1ccccn1,-,-,-,-,-,-
CCN(C[C@H]1N[C@@](Cc2ccccc2)(C(=O)OC)[C@H]2C(=O)N(C)C(=O)[C@@H]12)C(=O)c1ccccc1,-,-,-,-,-,-
Cc1ccc2nc3c(cc2c1)c(NC(=O)C(C)(C)C)nn3CC(C)C,-,-,-,-,-,-
CCCn1c(=O)c(C(=O)Nc2ncccc2O)c(O)c2ccccc21,-,.,-,.,.,-
O=C(NCc1ccc2c(c1)OCO2)C1CCCN(S(=O)(=O)c2cccnc2)C1 (centres undefined),-,-,48,-,-,-
Cc1ccc(S(=O)(=O)N2[C@@H](c3ccc(Cl)cc3)C(C(=O)O)=CC[C@H]2c2ccc3c(c2)OCO3)cc1,-,-,-,-,-,-
CCOc1cc(/C=C2\SC(=S)N(NS(=O)(=O)c3ccc(C)cc3)C2=O)ccc1O,-,-,-,-,-,-
Cc1nc2ccccc2c2c(N)c3ccccc3n12,17.2,-,-,-,-,-
CCCCCCC[C@@H](C/C=C/CCC(=O)N(C)C/C(=C/Cl)C/C(=C\C(=O)N1C[C@H](O)CC1=O)OC)OC,-,-,-,-,41,-
Cc1ccc(/C=N/NC(=O)c2nnn(-c3nonc3N)c2-c2cccs2)cc1,33,-,-,-,-,-
O=S(=O)(Nc1nc(-c2sccc2Cl)cs1)c1cc(Cl)ccc1Cl,-,-,26,-,-,-
Cc1cccc(C)c1NC(=O)CN(c1ccccn1)S(=O)(=O)c1ccccc1,-,-,-,-,25,-
COc1ccc(OC)c(/C=C2/Sc3ccccc3C2=O)c1,38,57,35,-,37,-
COCCNC(=O)c1ccc2c(c1)S(=O)(=O)c1cc(Cl)ccc1C2=O,-,-,-,42,-,-
CCCn1c(=O)[nH]c(=O)c2c1nc(-c1cc([N+](=O)[O-])ccc1Cl)n2CCOC,-,-,-,41,-,-
Cc1ccc(S(=O)(=O)N(CC2CO2)c2ccccc2[N+](=O)[O-])cc1 (centres undefined),-,-,-,-,-,-
COc1ccc(-n2cc(C(=O)O)c(=O)cc2C)cc1,-,-,-,-,-,-
CCOC(=O)c1cccc(NC(=O)c2cc3ccccc3o2)c1,-,.,-,.,.,-
CC(C)c1ccc2[nH]c(O)c(N=NC(=O)c3cccc(S(=O)(=O)Nc4ccccc4Cl)c3)c2c1,-,-,-,-,-,-
CCOC(=O)/C(=C/C=C1\Sc2cc(C)c(C)cc2N1CC)C(C)=O,22.4,.,-,.,.,-
N#Cc1ccccc1CSCCNC(=O)Cc1c(F)cccc1Cl,-,-,-,-,-,-
Cc1c(Cl)cnc(NC(=O)COC(=O)c2ccc([N+](=O)[O-])s2)c1Cl,-,-,-,63,-,-
CCn1c(=O)cc(SCC(=O)Nc2ccc3c(c2)OCO3)c2ccccc21,-,-,-,-,-,-
CC1CCCC(NC(=O)COC(=O)/C=C/c2ccc(S(=O)(=O)N3CCOCC3)cc2)C1C (centres undefined),19,-,-,-,-,-
Cc1ccc(S(=O)(=O)NC(=O)NCc2ccccc2)cc1,-,-,28,-,-,-
O=C(NCC1CCCO1)c1ccc(C(=O)NCC2CCCO2)cc1 (centres undefined),-,-,-,-,-,-
